Data published in ChEMBL document CHEMBL1156240, “Papyriferic acid derivatives as reversal agents of multidrug resistance in cancer cells” (Bioorg Med Chem, 2010).

How the values were obtained:
KB = test: Cytotoxicity against human KB cells after 48 hrs by MTT assay; assay type: functional, cell-based
KB-C2 [1] = test: Inhibition of P-gp-mediated multidrug-resistance in human KB-C2 cells assessed as increase in colchicine-induced cytotoxicity at 5 ug/ml after 48 hrs by MTT assay; assay type: cell-based
[2] = Cytotoxicity against human multidrug-resistant KB-C2 cells after 48 hrs by MTT assay; assay type: functional, cell-based; conditions: KB-C2, 48 h
Summary of the method: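 Seeded 5 × 10³ cells/well, preincubated 24 h, then compounds at 2, 10, 50, 100 µg/mL in medium (0.5% DMSO final) for 48 h. MTT 0.5 mg/mL for 4 h, formazan dissolved in DMSO, OD 540 nm; IC50 relative to vehicle controls.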

KB-C2 [3] = test: Inhibition of P-gp-mediated multidrug-resistance in human KB-C2 cells assessed as increase in colchicine-induced cytotoxicity at 1 ug/ml after 48 hrs by MTT assay; assay type: cell-based

COC(=O)CC(=O)O[C@@H]1CC[C@]2(C)[C@H]3C[C@@H](OC(C)=O)[C@@H]4[C@@H]([C@]5(C)CC[C@H](C(C)(C)O)O5)CC[C@@]4(C)[C@]3(C)CC[C@H]2C1(C)C [METHYL PAPYRIFERATE]
IC50 (KB): 26.7 µM | fold change (FC) (KB-C2 [1]): 51.6 | IC50 [2]: 32.1 µM | fold change (FC) (KB-C2 [3]): 1.5

COC(=O)CC(=O)O[C@@H]1CC[C@]2(C)[C@H]3CC[C@@H]4[C@@H]([C@]5(C)CC[C@H](C(C)(C)O)O5)CC[C@@]4(C)[C@]3(C)CC[C@H]2C1(C)C
IC50 (KB): 45.4 µM | fold change (FC) (KB-C2 [1]): 14.8 | IC50 [2]: 56.6 µM | fold change (FC) (KB-C2 [3]): 1.1

CCCNC(=O)CC(=O)O[C@@H]1CC[C@]2(C)[C@H]3C[C@@H](OC(C)=O)[C@@H]4[C@@H]([C@]5(C)CC[C@H](C(C)(C)OC(=O)C(=O)NCCC)O5)CC[C@@]4(C)[C@]3(C)CC[C@H]2C1(C)C
IC50 (KB): 24.8 µM | fold change (FC) (KB-C2 [1]): 68.8 | IC50 [2]: 26.6 µM | fold change (FC) (KB-C2 [3]): 1.2

CC(=O)O[C@@H]1C[C@@H]2[C@@]3(C)CC[C@@H](OC(=O)CC(=O)N4CCOCC4)C(C)(C)[C@@H]3CC[C@@]2(C)[C@]2(C)CC[C@H]([C@]3(C)CC[C@H](C(C)(C)O)O3)[C@@H]12
IC50 (KB): 30.8 µM | fold change (FC) (KB-C2 [1]): 185 | IC50 [2]: 27.5 µM | fold change (FC) (KB-C2 [3]): 17.4

CNC(=O)CC(=O)O[C@@H]1CC[C@]2(C)[C@H]3C[C@@H](OC(C)=O)[C@@H]4[C@@H]([C@]5(C)CC[C@H](C(C)(C)O)O5)CC[C@@]4(C)[C@]3(C)CC[C@H]2C1(C)C
IC50 (KB): 40.9 µM | fold change (FC) (KB-C2 [1]): 74.4 | IC50 [2]: 43.1 µM | fold change (FC) (KB-C2 [3]): 4.7

CCNC(=O)CC(=O)O[C@@H]1CC[C@]2(C)[C@H]3C[C@@H](OC(C)=O)[C@@H]4[C@@H]([C@]5(C)CC[C@H](C(C)(C)O)O5)CC[C@@]4(C)[C@]3(C)CC[C@H]2C1(C)C
IC50 (KB): 39.7 µM | fold change (FC) (KB-C2 [1]): 53.9 | IC50 [2]: 43.9 µM | fold change (FC) (KB-C2 [3]): 2.6

CC(=O)O[C@@H]1C[C@@H]2[C@@]3(C)CC[C@@H](OC(=O)CC(N)=O)C(C)(C)[C@@H]3CC[C@@]2(C)[C@]2(C)CC[C@H]([C@]3(C)CC[C@H](C(C)(C)O)O3)[C@@H]12
IC50 (KB): 39.3 µM | fold change (FC) (KB-C2 [1]): 49.3 | IC50 [2]: 43.7 µM | fold change (FC) (KB-C2 [3]): 2.1

CC(=O)O[C@@H]1C[C@@H]2[C@@]3(C)CC[C@@H](OC(=O)CC(=O)N(C)C)C(C)(C)[C@@H]3CC[C@@]2(C)[C@]2(C)CC[C@H]([C@]3(C)CC[C@H](C(C)(C)O)O3)[C@@H]12
IC50 (KB): 25.2 µM | fold change (FC) (KB-C2 [1]): 87.5 | IC50 [2]: 28 µM | fold change (FC) (KB-C2 [3]): 2.4

CC(=O)O[C@@H]1C[C@@H]2[C@@]3(C)CC[C@@H](OC(=O)CC(=O)NC(C)(C)C)C(C)(C)[C@@H]3CC[C@@]2(C)[C@]2(C)CC[C@H]([C@]3(C)CC[C@H](C(C)(C)O)O3)[C@@H]12
IC50 (KB): 40.5 µM | fold change (FC) (KB-C2 [1]): 9.8 | IC50 [2]: 47.9 µM | fold change (FC) (KB-C2 [3]): 1.1
